Measured values as given in ChEMBL document CHEMBL1146335, “Synthesis and biological activation of an ethylene glycol-linked amino acid conjugate of cyclic cidofovir” (Bioorg Med Chem Lett, 2007).

Legend:
[1] = Stability in phosphate buffer in pH 7 at 37 degC at 500 uM; type: physicochemical
Procedure, shortened: (§1)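 Compound (500 μM) incubated at 37°C in 50 mM phosphate buffer brought to the stated pH with HCl. Monitored over 3 hours; half-life in hours.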

Caco-2 = experiment: (§2) Half life in Caco-2 cells in 37degC at 500 uM; type: ADME, cell-based, Colon; conditions: human, caco-2, 500 µM
Procedure, shortened: (§3)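 Compound exposed at 37°C to homogenates of Caco-2 or HFF cells, or of rat liver or intestine. Samples taken at intervals from 0 to 3 h and analysed by HPLC. Half-life estimated as for the buffer stability study.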

[2] = Stability in phosphate buffer in pH 6 at 37 degC at 500 uM; type: physicochemical; procedure, shortened: as §1
[3] = AUC (0 to infinity) in rat at 0.1 mg, iv; type: ADME, organism-based; design: dose 0.1 mg, route intravenous, time infinity; conditions: plasma
Procedure, shortened: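 Rat; reference compound dosed intravenously at 0.1 mg. Plasma AUC from zero to infinity, dose normalized.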

Rattus norvegicus = experiment: Bioavailability in rat at 3 mg, iv; type: ADME, organism-based; conditions: in vivo, in the assay text read “0.1 mg” for “3 mg”
Procedure, shortened: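 Rat; drug injected directly into the gastrointestinal tract at 3 mg, with a 0.1 mg intravenous reference. Prodrug AUC summed the released cyclic parent and the intact prodrug. Bioavailability = dose-normalized GI AUC ÷ IV AUC, corrected for the IV vs oral dose difference.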

Intestine = experiment: (§4) Half life in rat intestine in 37degC at 500 uM; type: ADME, tissue-based; conditions: 500 µM; procedure, shortened: as §3
[4] = Stability in phosphate buffer in pH 3 at 37 degC at 500 uM; type: physicochemical; conditions: pH 3, 500 µM; procedure, shortened: as §1
[5] = Stability in phosphate buffer in pH 4 at 37 degC at 500 uM; type: physicochemical; conditions: pH 4, 500 µM; procedure, shortened: as §1
HFF = experiment: (§5) Half life in HFF cells in 37degC at 500 uM; type: ADME, cell-based; conditions: human, hff, 500 µM; procedure, shortened: as §3
[6] = Half life in Sprague-Dawley rat intestinal lumen in 37degC at 500 uM; type: ADME
Procedure, shortened: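 Compound incubated at 37°C in intestinal perfusate from Sprague Dawley rats. Perfusate made by passing buffered solution (pH 6.5) through an isolated intestinal segment. Sampled between 0 and 3 h, analysed by HPLC, half-life estimated.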

[7] = Stability in phosphate buffer in pH 5 at 37 degC at 500 uM; type: physicochemical; conditions: pH 5, 500 µM; procedure, shortened: as §1
Liver = experiment: (§6) Half life in rat liver in 37degC at 500 uM; type: ADME, tissue-based; conditions: 500 µM; procedure, shortened: as §3
Human betaherpesvirus 5 = experiment: Antiviral activity against HCMV Towne in HFF cells by plaque reduction assay; type: functional, organism-based; conditions: Human betaherpesvirus 5, Towne
Procedure, shortened: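 HFF cells in 24-well dishes infected with ~100 p.f.u./cm2 HCMV Towne (plaque-purified isolate Po). After adsorption, compounds (DMSO stocks diluted in growth medium) added at 4–8 concentrations in duplicate.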

[8] = as §2; type: ADME, cell-based, Colon; conditions: human, Caco-2 cells; procedure, shortened: as §3
[9] = as §4; type: ADME, tissue-based; conditions: rat intestine; procedure, shortened: as §3
KB = experiment: Cytotoxicity against human KB cells at 100 uM; type: functional, cell-based
Procedure, shortened: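 KB cells grown logarithmically for two days with compound, in triplicate. Growth read by spectrophotometric quantitation of crystal violet eluted from stained cells.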

[10] = as §5; type: ADME, cell-based; conditions: human, HFF cells; procedure, shortened: as §3
[11] = as §6; type: ADME, tissue-based; conditions: rat liver; procedure, shortened: as §3
[12] = Stability in phosphate buffer in pH 6.5 at 37 degC at 500 uM; type: physicochemical; procedure, shortened: as §1

In the case of Nc1ccn(C[C@H]2COP(=O)(O)CO2)c(=O)n1 [CYCLIC CIDOFOVIR], the Stability ([1]; buffer, pH 7, 500 µM) is reported as “Stable”, the Stability (Caco-2) is reported as “Stable” and the Stability ([2]; buffer, pH 6, 500 µM) is reported as “Stable”. For the same compound, the AUC(0-inf) [3] was 472 ng·h/mL, the F (Rattus norvegicus) was 100% and the Stability (Intestine) was “Stable”. The Stability [4] was “Stable”, the Stability [5] was “Stable” and the Stability (HFF) was “Stable”. The Stability ([6]; in vivo, 500 µM) was “Stable”, the Stability [7] was “Stable” and the Stability (Liver) was “Stable”.

In the case of CC(C)C(N)C(=O)OCCOP1(=O)CO[C@@H](Cn2ccc(N)nc2=O)CO1 (some centres undefined), the IC50 (Human betaherpesvirus 5) is reported as 680 nM, the half-life at 500 µM ([1]; phosphate buffer, pH 7) is reported as 3.5 h and the half-life at 500 µM [8] is reported as 0.337 h. For the same compound, the half-life at 500 µM ([2]; phosphate buffer, pH 6) was 16 h, the half-life at 500 µM [9] was 0.208 h and the Activity (KB) was “Not toxic”. The Stability [4] was “Stable”, the Stability [5] was “Stable” and the half-life at 500 µM [10] was 1.17 h. For the same compound, the half-life at 500 µM ([6]; Sprague-Dawley, rat intestinal lumen) was 2.36 h, the Stability [7] was “Stable” and the half-life at 500 µM [11] was 3.7 min.

In the case of Nc1ccn(C[C@H]2COP(=O)(OCCOC(=O)C(N)Cc3ccccc3)CO2)c(=O)n1 (some centres undefined), the Stability [4] is reported as “Stable”, the Stability [5] is reported as “Stable” and the Stability [7] is reported as “Stable”. The half-life at 500 µM [12] was 3.7 h.

Work on Nc1nc2c(ncn2COC(CO)CO)c(=O)[nH]1 [GANCICLOVIR] yielded an IC50 (Human betaherpesvirus 5) of 3000 nM.
